Experimental findings from ChEMBL document CHEMBL1125745, “Unsaturated and carbocyclic nucleoside analogues: synthesis, antitumor, and antiviral activity” (J Med Chem, 1991) are described below.

Assay [1] in a line: (§1) Inhibition of incorporation of labeled precursor into macromolecules of noninfected SC-1 cells with the compound at a concentration 100 uM determined against thymidine. The assay is classed as functional. Put shortly: (§2)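 Noninfected SC-1 cells were incubated with analogue as in the cytotoxicity setup, and [3H]thymidine, [3H]uridine or [3H]leucine was added. After 4 h, wells were washed with ice-cold PBS and cells were lysed in 1% SDS, 0.01 M EDTA, 0.01 M Tris pH 7.7. Lysates were dried on glass-fiber filters, and label is expressed as percent of incorporation in untreated cells.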

Assay [2] is described as follows: (§3) Inhibition of incorporation of labeled precursor into macromolecules of noninfected SC-1 cells with the compound at a concentration 300 uM determined against uridine. It is filed as functional. An outline of the steps:
(§4)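 SC-1 cells seeded in 24-well trays at 1 × 10^4 cells/mL, incubated overnight at 37 °C, then exposed to analogue for 72 h at 37 °C. Labeled thymidine (2.5 µCi), [3H-5,6]uridine or [3H-4,5]leucine was added. After 4 h, cells were washed with cold PBS, lysed in 1% SDS/0.01 M EDTA/0.01 M Tris pH 7.7, and lysates were dried on GF/B filters. Result given as % of untreated incorporation.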

Assay [3] is filed under the species Mus musculus. Put plainly: Concentration that reduces Rauscher murine leukemia virus titer by 50%. The assay is classed as functional, organism-based. Put shortly: (§5)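 SC-1 cells (1 × 10^4/well) were pretreated with polybrene, infected 2 h at 37 °C with F-MuLV or R-MuLV in EMEM-5 with 8 µg/mL polybrene, washed, and refed with analogue for 72 h. They were then UV-irradiated and overlaid with XC cells (2 × 10^5) for 48 h, fixed and stained with crystal violet. Multinucleated cells were counted and EC50 was taken by linear regression versus untreated cultures.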

Assay [4] can be described thus: Selectivity index is the ratio of IC50 to EC50 of F-MuLV. It is filed as functional.
The species named for assay [5] is Mus musculus. As to the kind of experiment: Concentration that reduces Friend murine leukemia virus titer by 50%. It is filed as functional, organism-based. Put shortly: as §5
Assay [6] is described as follows: (§6) Inhibition of incorporation of labeled precursor into macromolecules of noninfected SC-1 cells with the compound at a concentration 100 uM determined against leucine. It is filed as functional. Put shortly: as §2
A short description of assay [7]: (§7) Inhibition of incorporation of labeled precursor into macromolecules of noninfected SC-1 cells with the compound at a concentration 300 uM determined against leucine. It is filed as functional. Put shortly: as §4
Assay [8] is filed under the species Mus musculus. Put plainly: Cytotoxicity was evaluated. It is filed as functional. An outline of the steps: (§8)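 SC-1 cells (1 × 10^4 cells/mL) were seeded, incubated overnight at 37 °C, refed with EMEM-10 and given diluted analogue in triplicate for 72 h at 37 °C. Cells were trypsinized and counted in a Coulter counter. The mean of three wells gave percent of control count, and IC50 was calculated by linear regression.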

A short description of assay [9]: (§9) Inhibition of incorporation of labeled precursor into macromolecules of noninfected SC-1 cells with the compound at a concentration 300 uM determined against thymidine. The assay is classed as functional. Put shortly:
as §4

Assay [10] is described as follows: Selectivity index which is the ratio of IC50 to EC50 of R-MuLV. The assay is classed as functional.
A short description of assay [11]: (§10) Inhibition of incorporation of labeled precursor into macromolecules of noninfected SC-1 cells with the compound at a concentration 100 uM determined against uridine. It is filed as functional. Put shortly: as §2
The subject of assay [12] is L1210. As to the kind of experiment: Inhibitory activity against murine leukemia L1210 cells. It is filed as functional, cell-based. The settings on record: Mus musculus.
Assay [13] concerns PO3. As to the kind of experiment: Cytotoxicity was evaluated against PO3 cell line at 1000 ug/disk. The assay is classed as functional, Mus musculus. Put shortly: (§11)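 Disk zone assay: analogue dilutions on 6.5 mm paper disks were placed on dishes with a 0.8% agar bottom layer and a 0.44% soft-agar top layer of tumor cells (≤1 × 10^5/plate) in Fishers-CMRL-1066 with 12% horse serum. Plates were incubated 6-10 days and the inhibition zone was measured by microscope; 200 zone units = 6 mm.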

Assay [14] is described as follows: Cytotoxicity was evaluated against low malignancy line at 1000 ug/disk. The assay is classed as functional. An outline of the steps:
as §11

Assay [15] relates to MC-38. As to the kind of experiment: Cytotoxicity was evaluated against C38 solid tumor of mouse at 1000 ug/disk. It is filed as functional. Put shortly: as §11
The test system of assay [16] is L1210. Put plainly: Cytotoxicity was evaluated against L1210 leukemia cell line at 1000 ug/disk. It is filed as functional, Mus musculus. An outline of the steps:
as §11

For assay [17], the species on record is Homo sapiens. Put plainly: Cytotoxicity was evaluated against C116 human solid tumor at 1000 ug/disk. The assay is classed as functional. Put shortly:
as §11

Assay [18] is filed under the species Mus musculus. Put plainly: Cytotoxicity was evaluated and represented as IC50. The assay is classed as functional. An outline of the steps: as §8
The nature of assay [19]: Cytotoxicity was evaluated against low malignancy line at 250 ug/disk. The assay is classed as functional. An outline of the steps:
as §11

The test system of assay [20] is PO3. As to the kind of experiment: Cytotoxicity was evaluated against PO3 cell line at 250 ug/disk. It is filed as functional, Mus musculus. Put shortly:
as §11

For assay [21], the system named is L1210. Put plainly: Cytotoxicity was evaluated against L1210 leukemia cell line at 250 ug/disk. The assay is classed as functional, Mus musculus. An outline of the steps:
as §11

Assay [22] is described as follows: Cytotoxicity was evaluated against low malignancy line at 500 ug/disk. The assay is classed as functional. Put shortly: as §11
The species named for assay [23] is Homo sapiens. As to the kind of experiment: Cytotoxicity was evaluated against C116 human solid tumor at 500 ug/disk. It is filed as functional. Put shortly:
as §11

The subject of assay [24] is MC-38. As to the kind of experiment: Cytotoxicity was evaluated against C38 solid tumor of mouse at 500 ug/disk. It is filed as functional. More on the design: unit not given beside the values. Put shortly: as §11
The subject of assay [25] is L1210. As to the kind of experiment: Compound were evaluated for inhibition of macromolecular synthesis in murine leukemia L1210 cells at 4 hour against RNA. It is filed as functional, Mus musculus. More on the design: scale not given: the % may be the effect or the level left.
The test system of assay [26] is L1210. As to the kind of experiment: Compound were evaluated for inhibition of macromolecular synthesis in murine leukemia L1210 cells at 4 hour against DNA. More on the design: scale not given: the % may be the effect or the level left. It is filed as functional, Mus musculus.
Assay [27] relates to L1210. Put plainly: Compound were evaluated for inhibition of macromolecular synthesis in murine leukemia L1210 cells at 1 hour against DNA. More on the design: scale not given: the % may be the effect or the level left. It is filed as functional, Mus musculus.
Assay [28] has as its system L1210. As to the kind of experiment: Compound were evaluated for inhibition of macromolecular synthesis in murine leukemia L1210 cells at 4 hour against Protein. More on the design: scale not given: the % may be the effect or the level left. It is filed as functional, Mus musculus.
Assay [29] has as its system L1210. Put plainly: Compound were evaluated for inhibition of macromolecular synthesis in murine leukemia L1210 cells at 1 hour against RNA. It is filed as functional, Mus musculus. More on the design: scale not given: the % may be the effect or the level left.
Assay [30] concerns L1210. As to the kind of experiment: Cytotoxicity was evaluated against L1210 leukemia cell line at 500 ug/disk. It is filed as functional, Mus musculus. An outline of the steps: as §11
In assay [31] the test system is L1210. Put plainly: Compound were evaluated for inhibition of macromolecular synthesis in murine leukemia L1210 cells at 1 hour against Protein. The assay is classed as functional, Mus musculus. More on the design: scale not given: the % may be the effect or the level left.
The species named for assay [32] is Mus musculus. Described as §1. The assay is classed as functional. An outline of the steps: as §2
The species named for assay [33] is Mus musculus. The description is as §3. The assay is classed as functional. An outline of the steps: as §4
For assay [34], the species on record is Mus musculus. Described as §6. The assay is classed as functional. An outline of the steps:
as §2

Assay [35] is filed under the species Mus musculus. Described as §7. The assay is classed as functional. An outline of the steps:
as §4

Assay [36] is filed under the species Mus musculus. The assay is described as §9. It is filed as functional. An outline of the steps:
as §4

Assay [37] is filed under the species Mus musculus. Described as §10. It is filed as functional. An outline of the steps:
as §2

The structures appear in SMILES notation. A value given as a limit tells only on which side of the number the result lay.

`Nc1ccn(C=C=CCO)c(=O)n1`: the Precursor inhibition in assay [1] was found to be 89%; in assay [2], 51%; in [6], 91%; in assay [7], 75%; in assay [9], 67%; in assay [11], 75%. Further, the results for the 50% effective concentration (EC50) in the assay filed under Mus musculus [3] and in the assay listed under Mus musculus [5] were 11.5 µM and 8.1 µM, respectively. Also, the figures for the SI in assay [4] and in assay [10] were 60.4 and 42.5, respectively. In addition, the half-inhibitory concentration (IC50) in the assay filed under Mus musculus [8] was found to be 489 µM; with L1210 [12], 560 µM.
With `Nc1ncnc2c1ncn2C1C=CCO1` (configuration not stated), the Cytotoxicity with PO3 [13] stood at 320; in assay [14] it was 500; with MC-38 [15] it was 400; in the assay on L1210 [16] it was 520; in the assay filed under Homo sapiens [17], 460. Also, in the assay on L1210 [12], the 50% inhibitory concentration (IC50) was above 500 µM.
Take `Nc1nc(O)c2ncn(CC#CCO)c2n1`: the Cytotoxicity is on record as 210 in the assay on PO3 [13] and 220 with L1210 [16]. In the assay on L1210 [12], the IC50 turned out to be 210 µM.
As to `O=C(O)P(=O)(O)O` [FOSCARNET], the EC50 in the assay listed under Mus musculus [3] came to 42.8 µM; in the assay listed under Mus musculus [5] it was 110 µM. In addition, the SI in assay [4] amounted to 9.1; in assay [10], 23.4. Also, in the assay filed under Mus musculus [18], the midpoint of inhibition, the IC50, lay at 1000 µM.
For `Nc1ncnc2c1ncn2C/C=C\CO`, the Cytotoxicity in [19] is 240; in the assay on PO3 [20], 260; with L1210 [21], 200. Moreover, the results for the concentration for a half-maximal effect (EC50) in the assay filed under Mus musculus [3] and in the assay listed under Mus musculus [5] were 124 µM and 175 µM, respectively. Moreover, the SI in assay [4] is above 1.7; in assay [10], above 2.4. The 50% inhibitory concentration (IC50) in the assay listed under Mus musculus [8] was above 300 µM; in the assay with L1210 [12] it was 490 µM.
As for `NC1=NC(N)c2c(ncn2C=C=CCO)N1` (configuration not stated), the concentration giving a half-maximal response (EC50) in the assay listed under Mus musculus [3] and in the assay filed under Mus musculus [5] was 118 µM throughout. Besides, the SI in assay [4] and in [10] was 2.2 each time. The IC50 in the assay listed under Mus musculus [8] amounted to 255 µM; in the assay on L1210 [12], 60 µM. Further, the Cytotoxicity in [22] is 40; in the assay filed under Homo sapiens [23] it was 200; in the assay on MC-38 [24], 180; in the assay with L1210 [16], 150.
Take `Nc1ncnc2c1ncn2C/C=C\CCl`: the Control with L1210 [25] came out at 73%; in the assay with L1210 [26], 68%; in the assay with L1210 [27] it was 80%; in the assay on L1210 [28], 60%; in the assay on L1210 [29], 98%; in the assay on L1210 [31], 99%. Also, the Cytotoxicity in assay [22] came out at 200; in the assay on L1210 [30], 220; in the assay with MC-38 [24] it was 280. The IC50 in the assay on L1210 [12] turned out to be 22 µM.
For the compound `Nc1ncnc2c1ncn2CC#CCO`, the Precursor inhibition is 60% in the assay listed under Mus musculus [32]; 66% in the assay filed under Mus musculus [33]; 88% in the assay filed under Mus musculus [34]; 75% in the assay filed under Mus musculus [35]; 36% in the assay listed under Mus musculus [36]; 67% in the assay listed under Mus musculus [37]. For the same compound, the EC50 was 156 µM in the assay listed under Mus musculus [3] and 245 µM in the assay listed under Mus musculus [5]. The SI is 1.7 in assay [4] and 2.6 in [10]. Further, the values for the concentration for half-maximal inhibition (IC50) in the assay filed under Mus musculus [18] and in the assay on L1210 [12] were 407 µM and 490 µM, respectively.
